Columns and labels:
HeLa [1] = assay: Cytotoxicity against human HeLa cells assessed as cell viability at 100 uM measured after 48 hrs by WST-1 assay relative to control; type: functional; settings: read-out: Activity
Method in brief: (§1)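 Ten-line human panel (9 cancer, 1 non-cancerous). Cells were seeded at a pre-established optimal density (500–30 × 10³ per well) and settled overnight. Compounds came from 10 mM DMSO stocks and were tested at two concentrations. WST-1 readout followed the manufacturer's protocol at the end of cultivation. Viability is expressed as % of untreated control cells, mean of three independent experiments.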

HT-29 [2] = assay: Cytotoxicity against human HT-29 cells assessed as cell viability at 10 uM measured after 48 hrs by WST-1 assay relative to control; type: functional; settings: read-out: Activity; method in brief: as §1
A549 [3] = assay: Cytotoxicity against human A549 cells assessed as reduction in cell viability incubated for 24 hrs by MTT assay; type: functional, cell-based; settings: A549, 24 h
Method in brief: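 A-549 cells in DMEM with 10% FBS and 1% penicillin-streptomycin were attached overnight. Compounds were prepared in PBS and serially diluted in DMEM, then incubated 24 h. Viability was read by colorimetric MTT reduction against an untreated control on each plate (100%). IC50 came from four-parameter nonlinear regression of the log concentration-response curve, mean ± SEM. MTC is the highest concentration not differing from control (t-test).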

Jurkat [4] = assay: Cytotoxicity against human Jurkat cells assessed as cell viability at 100 uM measured after 48 hrs by WST-1 assay relative to control; type: functional; settings: read-out: Activity; method in brief: as §1
[5] = Cytotoxicity against human MRC5 cells assessed as cell viability at 10 uM measured after 48 hrs by WST-1 assay relative to control; type: cell-based; settings: read-out: Activity; method in brief: as §1
Mus musculus [6] = assay: Radioprotective activity in C57Bl/6 mouse assessed as average body weight at 100 mg/kg, ip administered 5 min prior to gamma-irradation at 8.5 Gy and measured after 30 days; type: functional
A549 [7] = assay: Cytotoxicity against human A549 cells assessed as maximum tolerated concentration incubated for 24 hrs by MTT assay; type: functional
Method in brief: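 A-549 cells in DMEM with 10% FBS and 1% penicillin-streptomycin, left to attach overnight. Compounds made up in PBS, serially diluted in DMEM, incubated 24 h, then viability read by MTT reduction against untreated controls on each plate. MTC taken as the highest concentration showing no significant difference from non-treated control (t-test).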

A549 [8] = assay: Cytotoxicity against human A549 cells assessed as cell viability at 100 uM measured after 48 hrs by WST-1 assay relative to control; type: functional; settings: read-out: Activity; method in brief: as §1
SAOS-2 [9] = assay: Cytotoxicity against human SAOS-2 cells assessed as cell viability at 100 uM measured after 48 hrs by WST-1 assay relative to control; type: functional; settings: read-out: Activity; method in brief: as §1
PANC-1 [10] = assay: Cytotoxicity against human PANC-1 cells assessed as cell viability at 10 uM measured after 48 hrs by WST-1 assay relative to control; type: functional; settings: read-out: Activity; method in brief: as §1
[11] = Toxicity in C57Bl/6 mouse assessed as average body weight at 100 mg/kg, ip measured after 30 days (reference value: 27 +/ 3.2 g); type: organism-based; settings: in vivo, 720 h, time 30 day
MOLT-4 [12] = assay: Radioprotective activity against gamma irradiation-induced apoptosis in human MOLT-4 cells assessed as viable cells at 100 uM pretreated with compound for 1 hr followed by gamma irradiation and measured after 24 hrs by annexinV/propidium iodide staining based flow cytometry (reference value: 40 %); type: functional; settings: MOLT-4, light or radiation study, time 25 hrs, read-out: Activity
Mus musculus [13] = assay: Radioprotective activity in C57Bl/6 mouse assessed as body weight gain at 100 mg/kg, ip administered 5 min prior to gamma-irradation at 8.5 Gy measured after 30 days relative to control; type: functional
A2780 [14] = assay: Cytotoxicity against human A2780 cells assessed as cell viability at 10 uM measured after 48 hrs by WST-1 assay relative to control; type: functional; settings: read-out: Activity; method in brief: as §1
Mus musculus [15] = assay: Radioprotective activity in C57Bl/6 mouse assessed as average body weight at 100 mg/kg, ip administered 5 min prior to gamma-irradation at 8.5 Gy and measured immediately (reference value: 25.4 +/- 2.6 g); type: functional
MOLT-4 [16] = assay: Cytotoxicity against human MOLT-4 cells assessed as cell viability at 100 uM measured after 48 hrs by WST-1 assay relative to control; type: functional; settings: read-out: Activity; method in brief: as §1
[17] = Cytotoxicity against human MRC5 cells assessed as cell viability at 100 uM measured after 48 hrs by WST-1 assay relative to control; type: cell-based; settings: read-out: Activity; method in brief: as §1
MCF7 [18] = assay: Cytotoxicity against human MCF7 cells assessed as cell viability at 100 uM measured after 48 hrs by WST-1 assay relative to control; type: functional; settings: read-out: Activity; method in brief: as §1
A549 [19] = assay: Cytotoxicity against human A549 cells assessed as cell viability at 10 uM measured after 48 hrs by WST-1 assay relative to control; type: functional; settings: read-out: Activity; method in brief: as §1
[20] = Toxicity in C57Bl/6 mouse assessed as change in body weight at 100 mg/kg, ip measured after 30 days (reference value: 103 +/- 12 %); type: organism-based; settings: in vivo, 720 h, time 30 day
Jurkat [21] = assay: Cytotoxicity against human Jurkat cells assessed as cell viability at 10 uM measured after 48 hrs by WST-1 assay relative to control; type: functional; settings: read-out: Activity; method in brief: as §1
MOLT-4 [22] = assay: Cytotoxicity against human MOLT-4 cells assessed as cell viability at 10 uM measured after 48 hrs by WST-1 assay relative to control; type: functional; settings: read-out: Activity; method in brief: as §1
Mus musculus [23] = assay: Radioprotective activity in C57Bl/6 mouse assessed as median survival time at 100 mg/kg, ip administered 5 min prior to gamma-irradation at 8.5 Gy and measured after 30 days (reference value: 12 days); type: functional
[24] = Toxicity in C57Bl/6 mouse assessed as mouth death at 100 mg/kg, ip measured after 30 days; type: organism-based; settings: in vivo, 720 h, time 30 day
Method in brief: (§2)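 Safety in C57Bl/6 mice (27 ± 3 g) given a single 100 mg/kg i.p. injection without irradiation. Deaths, adverse effects and body weight followed over 30 days against an untreated control group. Weight reported as change from day 0.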

[25] = Immuno-toxicity in C57Bl/6 mouse assessed as decrease in absolute number of lymphocytes at 100 mg/kg, ip measured after 12 days post-treatment by flow cytometry; type: organism-based; settings: in vivo, 288 h, time 12 day
[26] = Toxicity in C57Bl/6 mouse assessed as adverse effects at 100 mg/kg, ip measured after 30 days; type: organism-based; settings: in vivo, 720 h, time 30 day; method in brief: as §2
HeLa [27] = assay: Cytotoxicity against human HeLa cells assessed as cell viability at 10 uM measured after 48 hrs by WST-1 assay relative to control; type: functional; settings: read-out: Activity; method in brief: as §1
SAOS-2 [28] = assay: Cytotoxicity against human SAOS-2 cells assessed as cell viability at 10 uM measured after 48 hrs by WST-1 assay relative to control; type: functional; settings: read-out: Activity; method in brief: as §1
PANC-1 [29] = assay: Cytotoxicity against human PANC-1 cells assessed as cell viability at 100 uM measured after 48 hrs by WST-1 assay relative to control; type: functional; settings: read-out: Activity; method in brief: as §1
MCF7 [30] = assay: Cytotoxicity against human MCF7 cells assessed as cell viability at 10 uM measured after 48 hrs by WST-1 assay relative to control; type: functional; settings: read-out: Activity; method in brief: as §1
HT-29 [31] = assay: Cytotoxicity against human HT-29 cells assessed as cell viability at 100 uM measured after 48 hrs by WST-1 assay relative to control; type: functional; settings: read-out: Activity; method in brief: as §1
A2780 [32] = assay: Cytotoxicity against human A2780 cells assessed as cell viability at 100 uM measured after 48 hrs by WST-1 assay relative to control; type: functional; settings: read-out: Activity; method in brief: as §1
[33] = Toxicity in C57Bl/6 mouse assessed as average body weight at 100 mg/kg, ip and measured immediately (reference value: 26.3 +/- 2.4 g); type: organism-based; settings: in vivo

Compound: C=CCc1ccc(OCC(O)CN2CCN(CCO)CC2)c(OC)c1 (stereo not drawn)
- viability at 100 µM (HeLa [1]): 99%
- viability at 10 µM (HT-29 [2]): 109%
- IC50 (A549 [3]): 1.12 mM
- viability at 100 µM (Jurkat [4]): 83%
- viability at 48 h, 10 µM [5]: 94%
- Activity (Mus musculus [6]): 27.3 g
- MTD (A549 [7]): 0.2 mM
- viability at 100 µM (A549 [8]): 105%
- viability at 100 µM (SAOS-2 [9]): 75%
- viability at 10 µM (PANC-1 [10]): 101%
- Activity [11]: 27 g
- viability at 100 µM (MOLT-4 [12]): 52%
- Activity (Mus musculus [13]): 103%
- viability at 10 µM (A2780 [14]): 97%
- Activity (Mus musculus [15]): 25.1 g
- viability at 100 µM (MOLT-4 [16]): 65%
- viability at 48 h, 100 µM [17]: 103%
- viability at 100 µM (MCF7 [18]): 89%
- viability at 10 µM (A549 [19]): 91%
- Activity [20]: 105%
- viability at 10 µM (Jurkat [21]): 110%
- viability at 10 µM (MOLT-4 [22]): 104%
- MST (Mus musculus [23]): 12 days
- Activity [24]: Non-Toxic
- Activity [25]: Toxic
- Activity [26]: Non-Toxic
- viability at 10 µM (HeLa [27]): 100%
- viability at 10 µM (SAOS-2 [28]): 112%
- viability at 100 µM (PANC-1 [29]): 116%
- viability at 10 µM (MCF7 [30]): 99%
- viability at 100 µM (HT-29 [31]): 102%
- viability at 100 µM (A2780 [32]): 85%
- Activity [33]: 25.7 g

Reference: ChEMBL document CHEMBL4706495, “A novel class of small molecule inhibitors with radioprotective properties” (Eur J Med Chem, 2020)
